Reference: ChEMBL document CHEMBL2062411, “Structure-activity relationship study of selective excitatory amino acid transporter subtype 1 (EAAT1) inhibitor 2-amino-4-(4-methoxyphenyl)-7-(naphthalen-1-yl)-5-oxo-5,6,7,8-tetrahydro-4H-chromene-3-carbonitrile (UCPH-101) and absolute configurational assignment using infrared and vibrational …” (J Med Chem, 2012)

Key:
Format in all cases: cell-based
[1] = target: Excitatory amino acid transporter 1 (Homo sapiens, UniProt P43003); assay: Inhibition of human EAAT1 expressed in HEK293 cells assessed as inhibition of 3[H]-D-Aspartate uptake after 6 mins by scintillation counting method
Procedure, shortened: (§1)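 HEK293 cell lines expressing EAAT1, EAAT2 or EAAT3 were cultured and assayed for [³H]-D-aspartate uptake, following an earlier published protocol. Inhibition is reported as IC50 in μM, with pIC50 ± SEM.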

[2] = target: Excitatory amino acid transporter 2 (Homo sapiens, UniProt P43004); assay: Inhibition of human EAAT2 expressed in HEK293 cells assessed as inhibition of 3[H]-D-Aspartate uptake after 6 mins by scintillation counting method; procedure, shortened: as §1
[3] = target: T1, Excitatory amino acid transporter 3 (Homo sapiens, UniProt P43005); assay: Inhibition of human EAAT3 expressed in HEK293 cells assessed as inhibition of 3[H]-D-Aspartate uptake after 6 mins by scintillation counting method; procedure, shortened: as §1
T1 sequence (P43005 whole entry): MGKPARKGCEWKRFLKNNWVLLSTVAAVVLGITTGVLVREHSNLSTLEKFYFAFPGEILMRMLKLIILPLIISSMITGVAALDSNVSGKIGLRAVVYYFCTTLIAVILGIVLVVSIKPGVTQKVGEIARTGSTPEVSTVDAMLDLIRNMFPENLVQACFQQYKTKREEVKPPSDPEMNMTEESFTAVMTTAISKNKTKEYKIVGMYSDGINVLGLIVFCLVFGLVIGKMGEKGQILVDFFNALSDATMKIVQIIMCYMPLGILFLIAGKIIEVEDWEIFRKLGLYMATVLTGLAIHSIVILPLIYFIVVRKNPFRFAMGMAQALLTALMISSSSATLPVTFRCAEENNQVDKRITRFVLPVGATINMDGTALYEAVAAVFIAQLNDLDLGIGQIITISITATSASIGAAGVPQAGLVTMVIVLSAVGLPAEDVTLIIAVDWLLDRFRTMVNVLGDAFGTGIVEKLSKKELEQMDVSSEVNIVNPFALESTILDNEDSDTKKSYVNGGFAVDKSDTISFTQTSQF

Sequence of Excitatory amino acid transporter 2 (P43004 whole entry): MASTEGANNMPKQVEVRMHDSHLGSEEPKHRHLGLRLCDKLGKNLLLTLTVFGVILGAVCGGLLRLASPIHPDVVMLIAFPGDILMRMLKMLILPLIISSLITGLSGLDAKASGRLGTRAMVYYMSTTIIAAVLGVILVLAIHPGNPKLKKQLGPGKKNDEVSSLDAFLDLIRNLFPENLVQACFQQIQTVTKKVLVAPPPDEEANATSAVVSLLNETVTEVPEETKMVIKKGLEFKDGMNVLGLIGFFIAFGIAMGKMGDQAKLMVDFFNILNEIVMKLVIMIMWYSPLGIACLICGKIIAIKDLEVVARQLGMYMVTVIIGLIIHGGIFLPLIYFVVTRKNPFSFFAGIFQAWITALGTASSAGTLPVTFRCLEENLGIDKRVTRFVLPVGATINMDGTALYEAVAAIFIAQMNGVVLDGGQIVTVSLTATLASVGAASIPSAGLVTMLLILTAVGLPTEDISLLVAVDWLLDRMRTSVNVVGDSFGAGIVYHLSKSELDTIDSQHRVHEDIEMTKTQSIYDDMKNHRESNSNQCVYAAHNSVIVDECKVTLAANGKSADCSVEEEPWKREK
Sequence of Excitatory amino acid transporter 1 (P43003 whole entry): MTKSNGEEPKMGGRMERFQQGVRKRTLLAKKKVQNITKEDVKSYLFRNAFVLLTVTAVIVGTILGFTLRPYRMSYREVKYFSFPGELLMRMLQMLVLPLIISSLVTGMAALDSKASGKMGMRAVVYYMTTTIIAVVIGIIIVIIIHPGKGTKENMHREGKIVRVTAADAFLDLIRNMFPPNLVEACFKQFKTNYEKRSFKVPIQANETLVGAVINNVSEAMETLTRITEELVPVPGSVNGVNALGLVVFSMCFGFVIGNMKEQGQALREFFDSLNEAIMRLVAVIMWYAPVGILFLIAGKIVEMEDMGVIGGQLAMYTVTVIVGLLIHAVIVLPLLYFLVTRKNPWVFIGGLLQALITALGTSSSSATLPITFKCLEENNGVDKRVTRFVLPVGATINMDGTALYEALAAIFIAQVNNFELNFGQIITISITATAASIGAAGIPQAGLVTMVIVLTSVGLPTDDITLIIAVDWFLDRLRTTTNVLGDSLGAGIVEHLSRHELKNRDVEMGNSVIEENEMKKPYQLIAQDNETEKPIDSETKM

Structure (SMILES)	IC50 ([1]; read-out: IC50)	IC50 [2]	IC50 ([1]; read-out: pIC50 (converted))	IC50 [3]
N#CC1=C(N)OC2=C(C(=O)CC(c3ccccc3)C2)C1c1ccccc1 (stereo unspecified)	3.9 µM	–	–	–
CC1C(C#N)=C(N)OC2=C1C(=O)CC(c1cccc3ccccc13)C2 (stereo unspecified)	0.42 µM	–	–	–
CC1(C)C(C#N)=C(N)OC2=C1C(=O)CC(c1ccccc1)C2 (stereo unspecified)	> 300 µM	–	–	–
N#CC1=C(N)OC2=C(C(=O)NC(c3ccccc3)C2)C1c1ccccc1 (stereo unspecified)	> 300 µM	–	–	–
N#CC1=C(N)OC2=C(C(=O)OC(c3ccccc3)C2)C1c1ccccc1 (stereo unspecified)	> 300 µM	–	–	–
N#CC1=C(N)OC2=C(C(=O)CN(c3ccccc3)C2)C1c1ccccc1 (stereo unspecified)	–	> 100 µM	> 100 µM	> 100 µM
N#CC1=C(N)OC2=C(C(=O)CN(Cc3ccccc3)C2)C1c1ccccc1 (stereo unspecified)	–	> 300 µM	16.2 µM	> 300 µM
N#CC1=C(N)OC2=C(C(=O)CN(C(=O)c3ccccc3)C2)C1c1ccccc1 (stereo unspecified)	–	> 100 µM	> 100 µM	> 100 µM
C[C@@H](c1ccccc1)N1CC(=O)C2=C(C1)OC(N)=C(C#N)[C@H]2c1ccccc1	–	> 300 µM	5.25 µM	> 300 µM
C[C@@H](c1ccccc1)N1CC(=O)C2=C(C1)OC(N)=C(C#N)[C@@H]2c1ccccc1	–	> 300 µM	> 316 µM	> 300 µM
C[C@H](c1ccccc1)N1CC(=O)C2=C(C1)OC(N)=C(C#N)[C@@H]2c1ccccc1	–	> 300 µM	> 316 µM	> 300 µM
C[C@H](c1ccccc1)N1CC(=O)C2=C(C1)OC(N)=C(C#N)[C@H]2c1ccccc1	–	> 300 µM	3.72 µM	> 300 µM
